Screening data as filed in PubChem.
SIRT5 block: SIRT5 desuccinylase inhibitors, primary screen, biochemical, fluorescence imaging, single point, set 5 | Purified SirT5, succinyl-peptide AMC, trypsin-coupled fluorescence | NAD-dependent protein deacylase sirtuin-5, mitochondrial (Homo sapiens), Q9NXA8 | AID 652115, 2013 | inhibition, % at 15 µM | 1.1% of 330,000 active; in the data active = inhibition above about 15%; inconclusive = no clear call, values can overlap the other calls
E-selectin induc: E-selectin induction in HUVECs, primary screen, imaging, HUVEC, immunofluorescence imaging, single point. AID 686992, 2013. normalized: neutral wells 0, TNF-alpha wells 100. activation, % at 7.58 µM. P16581. 0.37% of 260,000 active;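 active = mean E-selectin-positive cell signal at least 10% of the positive control, reached in at least 60% of replicates, without over 20% cell loss; inconclusive = no rule given, readout overlaps actives, possibly toxicity-flagged; inactive = the rest, including those meeting only one limit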
Target sequence (P16581 whole entry, looked up): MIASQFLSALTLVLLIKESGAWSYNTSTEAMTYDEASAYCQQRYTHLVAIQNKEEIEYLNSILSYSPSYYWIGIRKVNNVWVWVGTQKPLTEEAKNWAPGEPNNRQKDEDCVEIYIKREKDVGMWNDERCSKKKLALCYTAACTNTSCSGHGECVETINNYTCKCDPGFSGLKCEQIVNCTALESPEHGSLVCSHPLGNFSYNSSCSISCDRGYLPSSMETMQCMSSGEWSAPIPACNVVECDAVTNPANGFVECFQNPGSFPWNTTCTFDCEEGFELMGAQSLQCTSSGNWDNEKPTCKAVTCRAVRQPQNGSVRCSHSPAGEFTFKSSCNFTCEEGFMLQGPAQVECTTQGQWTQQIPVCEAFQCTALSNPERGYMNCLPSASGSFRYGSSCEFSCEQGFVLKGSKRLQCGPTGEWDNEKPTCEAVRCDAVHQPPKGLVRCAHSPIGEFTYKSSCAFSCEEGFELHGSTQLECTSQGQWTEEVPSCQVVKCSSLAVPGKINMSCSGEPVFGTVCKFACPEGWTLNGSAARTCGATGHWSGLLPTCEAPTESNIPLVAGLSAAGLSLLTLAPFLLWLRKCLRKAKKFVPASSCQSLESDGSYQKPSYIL
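material = human umbilical vein endothelial cells (HUVEC), E-selectin induction | quantity = 3,000 cells/well | medium = EGM-2 growth medium on 0.1% gelatin-coated wells | technique = immunofluorescence imaging | read-out basis = % PE-positive cells | control set = TNF-alpha positive control, DMSO neutral control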
DENV2 CPE: inhibitors of DENV2 cytopathic effect, primary screen, cell-based, plate reader, single concentration | AID 651640, 2012 | DENV2-infected cells, cytopathic effect rescue | CPE inhibition, % at 9.99 µM | 1.7% of 350,000 active; in the data active = CPE inhibition above about 20%, passing the limit was not always enough; inconclusive = no clear call, values can overlap the other calls; tested in BHK-21 cells
Each line names hits and unclear results; the compound was inactive in the other large screens. Hits are enriched below; roughly 2.8% of the tested compounds scored in any of these assays.

Cn1c(SCc2ccccc2)nnc1-c1ccc(O)cc1	none
Cc1c(C(=O)NCCCN2CCOCC2)sc2nc(-c3ccccc3)cn12	DENV2 CPE 87.0
Cc1ccc(-c2ccc3c(c2)O[C@@H](CN(C)C)[C@@H](C)CN([C@@H](C)CO)S3(=O)=O)cc1	none
C[C@@H]1CN([C@@H](C)CO)S(=O)(=O)c2ccc(C3=CCCCC3)cc2O[C@@H]1CN(C)S(=O)(=O)c1cn(C)cn1	none
C[C@H](CO)N1C[C@H](C)[C@H](CN(C)Cc2ccc(C(=O)O)cc2)OCCCC[C@H](C)Oc2ccc(NC(=O)c3ccncc3)cc2C1=O	none
Cc1ccc(S(=O)(=O)N2C[C@H](O)COC[C@H]3O[C@H](CC(=O)NCCN4CCCCC4)CC[C@@H]32)cc1	none
CCCNC(=O)N[C@@H]1CC[C@@H](CCn2cc(C3CCCC3)nn2)O[C@H]1CO	DENV2 CPE 33
O=C(C[C@H]1CC[C@@H]2[C@H](COC[C@H](O)CN2CC2CCCCC2)O1)NCC1CC1	DENV2 CPE 29
O=C(CCN1CCCCC1)NCC[C@H]1CC[C@H](NC(=O)C2CCC2)[C@@H](CO)O1	DENV2 CPE 23
C[C@H](CO)N1C[C@H](C)[C@@H](CN(C)Cc2ccc(C(=O)Nc3ccccc3N)cc2)Oc2ccc(NC(=O)Cc3ccccc3)cc2CC1=O	none
O=S(=O)(c1ccc(F)cc1)N1CCCCN2[C@H](CO)[C@H](c3ccc(C#CC4CCCC4)cc3)[C@@H]2C1	SIRT5 block 23 (no result: E-selectin induc)
C[C@@H]1CN([C@H](C)CO)C(=O)c2cc(N(C)C)ccc2O[C@@H](C)CCCCO[C@H]1CN(C)C(=O)Nc1ccc2c(c1)OCO2	none (no result: SIRT5 block, DENV2 CPE)
O=C1CN(C(=O)COc2cccc(F)c2)c2ccccc2N1	SIRT5 block 18 (no result: E-selectin induc)
C[C@@H]1CCCCO[C@H](CN(C)S(=O)(=O)c2ccccc2)[C@@H](C)CN([C@@H](C)CO)C(=O)c2cc(NC(=O)C3CCCCC3)ccc2O1	SIRT5 block 16
CO/N=C/C(c1ncc(C(F)(F)F)cc1Cl)S(=O)(=O)c1ccccc1 (stereo not drawn)	none
CC1c2ccccc2N(S(=O)(=O)c2ccccc2)C1C (stereo not drawn)	none (no result: SIRT5 block)
CCCN1C[C@H](C)[C@@H](OC)CN(C)C(=O)c2ccc(NC(=O)c3cccc(F)c3)cc2OC[C@@H]1C	DENV2 CPE 29
COc1ccc(NC(=O)N2CC(=O)N3[C@H](CO)[C@H](c4ccc(C#CCC5CCCC5)cc4)[C@H]3C2)cc1	none
C[C@@H](NC(=O)C[C@H]1CC[C@@H]2[C@H](COC[C@H](O)CN2Cc2cc(F)ccc2F)O1)c1ccccc1	none
CC(C)C(=O)Nc1cccc(C(=O)Nc2ccc(S(=O)(=O)Nc3nccs3)cc2)c1	none
CC(C)NC(=O)N1C[C@H]2[C@@H](c3ccccc31)[C@H](CO)N2C(=O)c1ccncc1	none
C[C@H](CO)N1C[C@H](C)[C@H](CN(C)S(C)(=O)=O)Oc2c(NS(C)(=O)=O)cccc2C1=O	E-selectin induc 64
CN(C)C(=O)C[C@H]1CC[C@H]2[C@H](COc3ccc(NC(=O)C4CCOCC4)cc3C(=O)N2C)O1	none
COc1ccc(CN2C[C@@H](O)COC[C@@H]3O[C@H](CC(=O)N4CCc5ccccc5C4)CC[C@H]32)cc1	SIRT5 block 17
COc1ccc(CN(C)C[C@@H]2Oc3ccc(NC(=O)CCCN(C)C)cc3C(=O)N([C@@H](C)CO)C[C@H]2C)cc1	none
Cc1noc(C)c1S(=O)(=O)N(C)C[C@@H]1OCCCC[C@@H](C)Oc2ccc(NS(=O)(=O)c3ccc(F)cc3)cc2C(=O)N([C@H](C)CO)C[C@@H]1C	none (no result: SIRT5 block, E-selectin induc)
C[C@@H]1CN([C@H](C)CO)C(=O)c2cccc(N(C)C)c2O[C@H]1CN(C)Cc1ccc(Cl)c(Cl)c1	none
C/C=C/c1ccc([C@H]2[C@@H](CO)N(S(C)(=O)=O)[C@H]2CN(CC)C(C)=O)cc1	none
COc1ccc2c3c([nH]c2c1)[C@@H](CO)N(C(=O)c1cccc(F)c1)CC31CCN(S(=O)(=O)c2cccs2)CC1	none
CC(C)NC(=O)N(C)C[C@@H]1Oc2ccc(NC(=O)Cc3ccccc3)cc2C(=O)N([C@@H](C)CO)C[C@@H]1C	none (no result: E-selectin induc)
Cc1cc(C(=O)COC(=O)C2=COCCO2)c(C)n1-c1ccc2c(c1)OCO2	none (no result: SIRT5 block, DENV2 CPE)
O=C(OCc1ccccc1)N1CCC2CC1c1cc(Cl)ccc12 (stereo not drawn)	none
Cc1ccc(N2NC(=O)/C(=C/c3ccc(-c4ccc(Cl)c(C(=O)O)c4)o3)C2=O)cc1	none
C[C@@H]1CN([C@@H](C)CO)C(=O)c2cccc(NS(=O)(=O)c3ccccc3)c2O[C@H]1CN(C)Cc1ccc(C(F)(F)F)cc1	none
